# Columns and labels:
# Rattus norvegicus [1] = assay: Maximum percentage reduction in mean arterial blood pressure in metacorticoid (DOCA) hypertensive rats at a standard oral dose of 100 mg/kg; assay type: functional
# How it was run: (§1)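 Rats were DOCA hypertensive. For oral dosing, food was withdrawn 18 h before; rats dosed ip were not starved. The vehicle was isotonic saline. Pressure was recorded by transducer under minimal restraint: twice before dosing, then at 1, 2, 3, 5 and 22 h. MABP was taken as diastolic + one-third pulse pressure. The value is the maximum % fall from the mean of the two pretreatment readings, n = 3-5.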
# Rattus norvegicus [2] = assay: Maximum percentage reduction in mean blood pressure in metacorticoid (DOCA) hypertensive rats at a standard oral dose of 100 mg/kg; IA = Inactive;Maximum percentage fall in MABP <10%; assay type: functional, organism-based; design: dose 100 mg/kg; how it was run: as §1
# Rattus norvegicus [3] = assay: Maximum percentage reduction in mean blood pressure in metacorticoid (DOCA) hypertensive rats at a standard oral dose of 100 mg/kg; assay type: functional; how it was run: as §1
# Rattus norvegicus [4] = assay: Increase in diastolic blood pressure for 0.1 ug/kg intravenous dosing of angiotensin in pithed rats; assay type: functional, Artery
# How it was run: (§2)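 The pithed-rat preparation was used: male rats (200-300 g) got drug or isotonic saline ip in groups of five, 2 h beforehand (one reference agent 1 h). Doses were 50, 25 or 5 mg/kg. Rats were under halothane, cannulated, pithed and ventilated with room air. Noradrenaline (0.1-1.0 µg/kg) or angiotensin (0.03-0.3 µg/kg) was injected iv, and the increase in diastolic pressure was recorded in mmHg.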
# Rattus norvegicus [5] = species on record: Rattus norvegicus; assay: Increase in diastolic blood pressure for 3 Htz electrical stimulation in the pithed rats; assay type: functional, Artery
# How it was run: (§3)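 Male rats (200-300 g) were given drug or isotonic saline ip, in groups of five, 2 h before pithing (one reference agent 1 h before). Doses were 50 or 25 mg/kg, or 5 mg/kg for the reference agent. Rats were put under halothane, tracheally cannulated, pithed through the left orbit and ventilated with room air at 50 strokes/min. After iv tubocurarine (1 mg/kg), the whole sympathetic outflow was stimulated at 1, 3 or 6 Hz (0.5 ms, 20 V, 15 s). The rise in diastolic pressure was recorded in mmHg.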
# Rattus norvegicus [6] = species on record: Rattus norvegicus; assay: Increase in diastolic blood pressure for 1 Htz electrical stimulation in the pithed rats; assay type: functional, Artery; how it was run: as §3
# Rattus norvegicus [7] = species on record: Rattus norvegicus; assay: Increase in diastolic blood pressure for 6 Htz electrical stimulation in the pithed rats; assay type: functional, Artery; how it was run: as §3
# Rattus norvegicus [8] = assay: Increase in diastolic blood pressure for 0.03 ug/kg intravenous dosing of angiotensin in pithed rats; assay type: functional, Artery; how it was run: as §2
# Rattus norvegicus [9] = assay: Maximum percentage reduction in mean blood pressure in metacorticoid (DOCA) hypertensive rats at a standard oral dose of 50 mg/kg; assay type: functional; how it was run: as §1
# Rattus norvegicus [10] = assay: Increase in diastolic blood pressure for 0.3 ug/kg intravenous dosing of noradrenaline in pithed rats; assay type: functional, Artery; how it was run: as §2
# Rattus norvegicus [11] = assay: Increase in diastolic blood pressure for 1.0 ug/kg intravenous dosing of noradrenaline in pithed rats; assay type: functional, Artery; how it was run: as §2
# Rattus norvegicus [12] = assay: Increase in diastolic blood pressure for 0.1 ug/kg intravenous dosing of noradrenaline in pithed rats; assay type: functional, Artery; how it was run: as §2
# Rattus norvegicus [13] = assay: Increase in diastolic blood pressure for 0.3 ug/kg intravenous dosing of angiotensin in pithed rats; assay type: functional, Artery; how it was run: as §2
compound,measurement,setting,value
Cl.N=C(N)Nc1nnc(-c2cccc(Cl)c2)s1,Reduction,Rattus norvegicus [1],12%
Cl.N=C(N)Nc1nnc(-c2ccc(F)cc2)s1,Reduction,Rattus norvegicus [1],20%
Cc1ccccc1-c1nnc(NC(=N)NC2CCC2)s1,Reduction,Rattus norvegicus [2],Not significant
COc1cccc(-c2nnc(N=C(N)N)s2)c1,Reduction,Rattus norvegicus [2],Not significant
C/N=C(/N)Nc1nnc(-c2ccccc2C)s1,Reduction,Rattus norvegicus [3],31%
Cl.N=C(N)Nc1nnc(-c2ccccc2C(F)(F)F)s1,Reduction,Rattus norvegicus [1],26%
Cl.Ic1ccccc1-c1nnc(NC2=NCCN2)s1,Reduction,Rattus norvegicus [1],33%
Cl.N=C(N)Nc1nnc(-c2ccccc2Br)s1,Increase in blood pressure,Rattus norvegicus [4],7 mmHg
same,Increase in blood pressure,Rattus norvegicus [5],31 mmHg
same,Increase in blood pressure,Rattus norvegicus [6],17 mmHg
same,Increase in blood pressure,Rattus norvegicus [7],38 mmHg
same,Reduction,Rattus norvegicus [3],41%
same,Increase in blood pressure,Rattus norvegicus [8],3 mmHg
same,Reduction,Rattus norvegicus [9],29%
same,Increase in blood pressure,Rattus norvegicus [10],27 mmHg
same,Increase in blood pressure,Rattus norvegicus [11],50 mmHg
same,Increase in blood pressure,Rattus norvegicus [12],13 mmHg
same,Increase in blood pressure,Rattus norvegicus [13],17 mmHg
Cl.N=C(N)Nc1nnc(-c2cccs2)s1,Reduction,Rattus norvegicus [3],32%
COc1cc(C)c(-c2nnc(N=C(N)N)s2)cc1OC.Cl,Reduction,Rattus norvegicus [3],24%
CSc1ccccc1-c1nnc(N=C(N)N)s1.Cl,Reduction,Rattus norvegicus [3],13%
Cc1ccc(-c2nnc(N=C(N)N)s2)cc1C.Cl,Reduction,Rattus norvegicus [3],33%
Cc1ccccc1-c1nnc(NC(=N)N(C)C)s1.Cl,Reduction,Rattus norvegicus [3],18%
Cc1ccccc1-c1nnc(N(C)C2=NCCN2)s1,Reduction,Rattus norvegicus [2],Not significant
Cc1ccc(-c2nnc(N=C(N)N)s2)c(C)c1,Reduction,Rattus norvegicus [2],Not significant
Cc1cccc(-c2nnc(N=C(N)N)s2)c1C.Cl,Reduction,Rattus norvegicus [3],14%
Cl.N=C(N)Nc1nnc(-c2ccc(Cl)c(Cl)c2)s1,Reduction,Rattus norvegicus [3],15%
CCCC/N=C(\NCCCN(C)C)Nc1nnc(-c2ccccc2C)s1,Reduction,Rattus norvegicus [2],Not significant
CC(C)(C)c1ccccc1-c1nnc(N=C(N)N)s1,Reduction,Rattus norvegicus [3],22%
Cc1ccc(-c2nnc(N=C(N)N)s2)cc1,Reduction,Rattus norvegicus [2],Not significant
CCCOc1ccccc1-c1nnc(N=C(N)N)s1.Cl,Reduction,Rattus norvegicus [3],12%
Cc1ccc(F)cc1-c1nnc(N=C(N)N)s1.Cl,Reduction,Rattus norvegicus [3],21%
CO/N=C(/N)Nc1nnc(-c2ccccc2C)s1.Cl,Reduction,Rattus norvegicus [1],29%
Cc1ccccc1-c1nnc(NC2=NCCCN2)s1.Cl,Reduction,Rattus norvegicus [1],13%
COc1ccccc1-c1nnc(N=C(N)N)s1.Cl,Reduction,Rattus norvegicus [3],26%
Cl.N=C(N)Nc1nnc(-c2ccccc2N)s1,Reduction,Rattus norvegicus [3],14%
Cc1ccccc1-c1nnc(NC(=N)NCc2ccccc2)s1.Cl,Reduction,Rattus norvegicus [3],12%
N=C(N)Nc1nnc(-c2ccccc2O)s1,Reduction,Rattus norvegicus [2],Not significant
Cc1ccccc1-c1nnc(NC(=N)NCCO)s1.Cl,Reduction,Rattus norvegicus [3],35%
Cc1ccc(C)c(-c2nnc(N=C(N)N)s2)c1,Reduction,Rattus norvegicus [2],Not significant
COc1cccc(OC)c1-c1nnc(N=C(N)N)s1,Reduction,Rattus norvegicus [3],16%
Cc1ccccc1-c1nnc(NC(=N)NCCN)s1.Cl,Reduction,Rattus norvegicus [1],32%
Cl.N=C(N)Nc1nnc(-c2ccccc2)s1,Reduction,Rattus norvegicus [1],30%
Cc1cccc(C)c1-c1nnc(N=C(N)N)s1,Reduction,Rattus norvegicus [2],Not significant
Cc1cc(F)ccc1-c1nnc(N=C(N)N)s1.Cl,Reduction,Rattus norvegicus [3],34%
Cl.N=C(N)Nc1nnc(-c2ccccc2I)s1,Reduction,Rattus norvegicus [3],41%
same,Reduction,Rattus norvegicus [9],28%
COCC/N=C(/N)Nc1nnc(-c2ccccc2I)s1.Cl,Reduction,Rattus norvegicus [3],33%
CCCCC/N=C(/N)Nc1nnc(-c2ccccc2C)s1.Cl,Reduction,Rattus norvegicus [3],23%
Cc1ccccc1-c1nnc(NC(=N)NC(C)(C)C)s1.Cl,Reduction,Rattus norvegicus [1],18%
NNc1nncc2ccccc12 [HYDRALAZINE],Increase in blood pressure,Rattus norvegicus [4],21 mmHg
same,Increase in blood pressure,Rattus norvegicus [5],42 mmHg
same,Increase in blood pressure,Rattus norvegicus [6],28 mmHg
same,Increase in blood pressure,Rattus norvegicus [7],54 mmHg
same,Increase in blood pressure,Rattus norvegicus [8],8 mmHg
same,Increase in blood pressure,Rattus norvegicus [10],15 mmHg
same,Increase in blood pressure,Rattus norvegicus [11],28 mmHg
same,Increase in blood pressure,Rattus norvegicus [12],8 mmHg
same,Increase in blood pressure,Rattus norvegicus [13],38 mmHg
Cc1cccc(-c2nnc(N=C(N)N)s2)c1.Cl,Reduction,Rattus norvegicus [3],19%
CSCC/N=C(/N)Nc1nnc(-c2ccccc2C)s1.Cl,Reduction,Rattus norvegicus [1],18%
Cc1ccccc1-c1nnc(Nc2ncc[nH]2)s1.Cl,Reduction,Rattus norvegicus [1],40%
CC(=O)NCC/N=C(/N)Nc1nnc(-c2ccccc2C)s1,Reduction,Rattus norvegicus [1],21%
